{"data": "Measurements pooled from the literature", "observed": "metabolic stability", "species": "rat", "note": "Lines come from different studies, so protocols differ."}
{"SMILES": "O=c1[nH]c2ccccc2n1C1CCN(CCCC(c2ccc(F)cc2)c2ccc(F)cc2)CC1", "system": "liver microsomes", "setting": "100 ng/mL", "half-life": "80 min"}
{"SMILES": "C[C@]12CC[C@H]3[C@@H](CCC4=CC(=O)CC[C@@]43C)[C@@H]1CC[C@@H]2O", "system": "liver microsomes", "half-life": "1.55 min"}
{"SMILES": "C[C@]12CC[C@H]3[C@@H](CCC4=CC(=O)CC[C@@]43C)[C@@H]1CC[C@@H]2O", "system": "liver microsomes", "setting": "1 µM, pH 7.4", "half-life": "5.45 min"}
{"SMILES": "Cc1[nH]c(C)c(S(=O)(=O)Nc2ccc(S(=O)(=O)F)c(Cl)c2)c1C(=O)N1CCC(F)(F)C1", "system": "liver microsomes", "half-life": "11 min"}
{"SMILES": "CC(=O)c1c(C)c2cnc(Nc3ccc(C4CCN(CCS(C)(=O)=O)CC4)cn3)nc2n(C2CCCC2)c1=O", "system": "liver microsomes", "half-life": "65.4 min"}
{"SMILES": "Cc1ncc2n1-c1ccc(Cl)cc1C(c1ccccc1F)=NC2", "system": "hepatocytes", "half-life": "20.4 min"}
{"SMILES": "Cc1[nH]c(C)c(S(=O)(=O)Nc2ccc(S(F)(F)(F)(F)F)c(Cl)c2)c1C(=O)N1CCC(F)(F)C1", "system": "liver microsomes", "half-life": "34 min"}
{"SMILES": "CC(C)CC(=O)OC[C@H]1O[C@@](C#N)(c2ccc3c(N)ncnn23)[C@H](O)[C@@H]1O", "system": "plasma", "setting": "5 µM", "half-life": "0.422 min"}
